{
  "source": "ChEMBL document CHEMBL3600378",
  "about": "(J Med Chem, 2015)",
  "key": {"[1]": {"target": "T1, Alpha-1B adrenergic receptor (Homo sapiens, UniProt P35368)", "T1 sequence (P35368 whole entry)": "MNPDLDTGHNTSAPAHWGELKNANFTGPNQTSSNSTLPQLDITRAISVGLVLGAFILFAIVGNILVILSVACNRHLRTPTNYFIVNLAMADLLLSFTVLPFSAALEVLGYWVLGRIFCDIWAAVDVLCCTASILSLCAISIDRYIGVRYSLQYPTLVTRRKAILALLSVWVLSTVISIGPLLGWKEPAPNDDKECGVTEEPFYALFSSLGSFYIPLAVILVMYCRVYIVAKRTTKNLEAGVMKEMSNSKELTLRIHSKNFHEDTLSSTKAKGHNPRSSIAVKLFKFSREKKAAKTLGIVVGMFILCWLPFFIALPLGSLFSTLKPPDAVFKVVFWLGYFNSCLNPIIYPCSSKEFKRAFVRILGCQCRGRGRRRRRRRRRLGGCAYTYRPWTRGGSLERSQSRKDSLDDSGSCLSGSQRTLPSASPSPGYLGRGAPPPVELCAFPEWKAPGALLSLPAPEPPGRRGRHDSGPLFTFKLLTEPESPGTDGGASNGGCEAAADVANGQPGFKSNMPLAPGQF", "experiment": "Agonist activity at human alpha1B-adrenergic receptor"}, "[2]": {"target": "T2, Alpha-1D adrenergic receptor (Homo sapiens, UniProt P25100)", "T2 sequence (P25100 whole entry)": "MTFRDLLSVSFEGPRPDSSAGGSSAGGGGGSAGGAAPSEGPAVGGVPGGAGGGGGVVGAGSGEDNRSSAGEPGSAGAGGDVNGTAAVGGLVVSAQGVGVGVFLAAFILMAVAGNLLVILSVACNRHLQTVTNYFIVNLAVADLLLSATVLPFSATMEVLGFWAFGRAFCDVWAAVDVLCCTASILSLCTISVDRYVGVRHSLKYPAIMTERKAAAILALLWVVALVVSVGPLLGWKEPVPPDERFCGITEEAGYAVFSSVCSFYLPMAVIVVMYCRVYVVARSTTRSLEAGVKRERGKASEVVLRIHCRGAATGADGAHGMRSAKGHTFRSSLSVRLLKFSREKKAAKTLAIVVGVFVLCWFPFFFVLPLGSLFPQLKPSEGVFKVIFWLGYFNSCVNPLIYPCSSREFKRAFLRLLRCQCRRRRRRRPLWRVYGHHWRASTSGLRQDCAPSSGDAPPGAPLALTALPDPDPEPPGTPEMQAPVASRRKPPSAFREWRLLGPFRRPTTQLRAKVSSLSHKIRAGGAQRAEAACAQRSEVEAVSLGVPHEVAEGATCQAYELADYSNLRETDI", "experiment": "Agonist activity at human alpha1D-adrenergic receptor"}, "[3]": {"target": "Beta-1 adrenergic receptor (Homo sapiens, UniProt P08588)", "sequence (P08588 whole entry, looked up)": "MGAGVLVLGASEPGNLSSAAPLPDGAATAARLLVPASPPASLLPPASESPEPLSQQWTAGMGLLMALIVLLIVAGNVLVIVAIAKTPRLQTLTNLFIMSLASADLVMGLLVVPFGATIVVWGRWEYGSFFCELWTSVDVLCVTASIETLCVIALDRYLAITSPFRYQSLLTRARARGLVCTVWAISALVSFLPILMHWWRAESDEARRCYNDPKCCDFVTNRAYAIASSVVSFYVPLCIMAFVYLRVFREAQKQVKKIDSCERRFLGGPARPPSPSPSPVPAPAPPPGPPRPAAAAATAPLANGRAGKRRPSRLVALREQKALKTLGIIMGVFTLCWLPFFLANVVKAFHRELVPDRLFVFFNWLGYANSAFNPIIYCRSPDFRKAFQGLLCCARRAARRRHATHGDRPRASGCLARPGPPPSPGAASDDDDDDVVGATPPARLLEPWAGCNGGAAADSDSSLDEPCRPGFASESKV", "experiment": "Intrinsic activity at human beta1-adrenergic receptor expressed in CHO cells assessed as increase of cAMP level after 30 mins relative to isoproterenol", "type": "functional, cell-based", "outline": "(§1)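 Stably transfected CHO cells expressing human β1, β2 or β3 or marmoset β3 receptor were grown in Ham's F-12 with 10% FBS and geneticin, seeded at 2×10⁴ cells/well and grown about 20 h. Cells spent 15 min serum-free, then 30 min with compound in medium containing HEPES and isobutylmethylxanthine. Lysate cAMP was measured by kit. […] EC50 is the half-maximal concentration for each compound.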"}, "[4]": {"target": "T3, Beta-3 adrenergic receptor (Homo sapiens, UniProt P13945)", "experiment": "Agonist activity at human recombinant beta3-adrenergic receptor expressed in CHO cells assessed as increase of cAMP level after 30 mins", "type": "functional, cell-based"}, "[5]": {"target": "T4, Alpha-2C adrenergic receptor (Homo sapiens, UniProt P18825)", "T4 sequence (P18825 whole entry)": "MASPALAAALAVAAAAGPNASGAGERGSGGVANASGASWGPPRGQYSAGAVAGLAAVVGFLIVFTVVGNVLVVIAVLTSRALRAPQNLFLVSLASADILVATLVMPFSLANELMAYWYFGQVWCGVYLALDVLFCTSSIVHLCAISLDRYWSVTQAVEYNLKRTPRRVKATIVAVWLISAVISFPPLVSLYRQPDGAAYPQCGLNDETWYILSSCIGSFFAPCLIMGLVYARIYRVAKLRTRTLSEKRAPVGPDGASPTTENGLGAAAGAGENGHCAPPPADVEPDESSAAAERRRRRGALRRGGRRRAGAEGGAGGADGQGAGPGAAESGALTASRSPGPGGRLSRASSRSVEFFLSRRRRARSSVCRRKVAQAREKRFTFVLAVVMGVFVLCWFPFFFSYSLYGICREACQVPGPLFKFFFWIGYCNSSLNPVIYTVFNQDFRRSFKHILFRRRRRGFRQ", "experiment": "Agonist activity at human alpha2C-adrenergic receptor"}, "[6]": {"target": "T5, Alpha-2B adrenergic receptor (Homo sapiens, UniProt P18089)", "T5 sequence (P18089 whole entry)": "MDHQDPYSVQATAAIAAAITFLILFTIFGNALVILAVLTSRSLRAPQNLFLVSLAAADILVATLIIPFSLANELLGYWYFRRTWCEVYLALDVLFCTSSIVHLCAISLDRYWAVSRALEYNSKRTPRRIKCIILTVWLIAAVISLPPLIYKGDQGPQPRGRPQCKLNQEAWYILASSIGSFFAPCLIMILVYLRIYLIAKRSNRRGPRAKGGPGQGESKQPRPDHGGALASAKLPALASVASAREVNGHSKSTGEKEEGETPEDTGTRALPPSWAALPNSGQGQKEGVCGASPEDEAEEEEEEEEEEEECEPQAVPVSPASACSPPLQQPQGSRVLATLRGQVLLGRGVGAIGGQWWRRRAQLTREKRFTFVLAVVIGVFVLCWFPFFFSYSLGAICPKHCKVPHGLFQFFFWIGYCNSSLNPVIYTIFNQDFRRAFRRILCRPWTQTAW", "experiment": "Agonist activity at human alpha2B-adrenergic receptor"}, "Rattus norvegicus [7]": {"test_system": "Rattus norvegicus", "experiment": "Cardiotoxicity in anesthetized Sprague-Dawley rat assessed as decrease in mean blood pressure at 3 mg/kg, iv measured for 30 mins relative to control", "type": "toxicity, organism-based", "parameters": "scale not given: the % may be the effect or the level left", "conditions": "in vivo, 0.5 h", "outline": "(§2)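 Male Sprague-Dawley rats (200-300 g) were anesthetized with sodium pentobarbital (50 mg/kg i.p. plus 25 mg/kg s.c.). The compound was injected via the cannulated left femoral vein once BP and HR were stable, and HR and MBP were recorded for 30 min. Results are the maximum % increase or decrease from baseline, as mean ± SEM. Where given, silodosin (0.01 mg/kg iv) preceded the compound.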"}, "[8]": {"target": "Beta-2 adrenergic receptor (Homo sapiens, UniProt P07550)", "sequence (P07550 whole entry)": "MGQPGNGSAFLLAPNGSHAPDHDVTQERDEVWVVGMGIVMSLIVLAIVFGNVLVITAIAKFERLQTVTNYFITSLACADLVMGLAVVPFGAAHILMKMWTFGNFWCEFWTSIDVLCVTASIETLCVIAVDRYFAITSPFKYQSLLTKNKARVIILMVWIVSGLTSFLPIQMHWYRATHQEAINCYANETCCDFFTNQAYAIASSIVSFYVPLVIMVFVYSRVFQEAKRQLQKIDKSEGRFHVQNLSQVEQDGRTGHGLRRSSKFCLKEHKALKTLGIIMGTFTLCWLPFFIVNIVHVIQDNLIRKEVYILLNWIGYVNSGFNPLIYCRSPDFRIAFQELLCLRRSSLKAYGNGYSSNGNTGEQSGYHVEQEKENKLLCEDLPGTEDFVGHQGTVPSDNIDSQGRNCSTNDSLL", "experiment": "Agonist activity at human beta2-adrenergic receptor expressed in CHO cells assessed as increase of cAMP level after 30 mins", "type": "functional, cell-based", "outline": "as §1"}, "Rattus norvegicus [9]": {"test_system": "Rattus norvegicus", "experiment": "Cardiotoxicity in anesthetized Sprague-Dawley rat assessed as increase in mean blood pressure at 3 mg/kg, iv measured for 30 mins relative to control", "type": "toxicity, organism-based", "conditions": "in vivo, 0.5 h", "outline": "as §2"}, "[10]": {"target": "T3, Beta-3 adrenergic receptor", "experiment": "Intrinsic activity at human beta3-adrenergic receptor expressed in CHO cells assessed as increase of cAMP level after 30 mins relative to isoproterenol", "type": "functional, cell-based", "outline": "as §1"}},
  "data": [
    {"smiles": "Cc1n[nH]c2cc(OCCNC[C@H](O)c3cccc(NS(C)(=O)=O)c3)ccc12", "values": [
      {"measurement": "EC50", "setting": "[1]", "value": "> 10", "unit": "µM"},
      {"measurement": "EC50", "setting": "[2]", "value": "> 10", "unit": "µM"},
      {"measurement": "Intrinsic activity", "setting": "[3]", "value": 6, "unit": "%"},
      {"measurement": "EC50", "setting": "[4]", "value": 0.021, "unit": "µM"},
      {"measurement": "EC50", "setting": "[5]", "value": "> 10", "unit": "µM"},
      {"measurement": "EC50", "setting": "[6]", "value": "> 10", "unit": "µM"},
      {"measurement": "Activity", "setting": "Rattus norvegicus [7]", "value": 8.5, "unit": "%"},
      {"measurement": "EC50", "setting": "[8]", "value": "> 10", "unit": "µM"},
      {"measurement": "Activity", "setting": "Rattus norvegicus [9]", "value": 24.2, "unit": "%"},
      {"measurement": "Intrinsic activity", "setting": "[10]", "value": 82, "unit": "%"}
    ]}
  ]
}
